The nature of data set [1]: Metabolic stability in mouse plasma assessed as half life at 2 uM measured after 0 to 120 mins by LC-MS/MS analysis. The format is ADME, cell-free. As to conditions: time 0-120 min; for t1/2: 2 µM.
Data set [2] is described as follows: Half life in male CD-1 mouse at 10 mg/kg, po measured upto 480 mins by LC-MS/MS analysis. It is filed as ADME, organism-based. As to conditions: in vivo, 8 h. The gist of the method:
(§1)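 Mouse PK after single oral dose of 10 mg/kg; n = 3 animals per time point; plasma concentration–time profile used for observed and calculated PK parameters.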

Data set [3] can be described thus: Drug concentration in male CD-1 mouse plasma at 3 mg/kg, iv measured after 4 hrs by LC-MS/MS analysis. The format is ADME, organism-based. The gist of the method:
(§2)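 Mouse PK after single intravenous injection of 3 mg/kg; n = 3 animals per time point; plasma concentration–time profile used for observed and calculated PK parameters.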

A short description of data set [4]: Half life in male CD-1 mouse at 3 mg/kg, iv measured upto 240 mins by LC/MS/MS analysis. It is filed as ADME, organism-based. To be noted: in vivo, 4 h. In a few lines:
as §2

Data set [5] is described as follows: Tmax in male CD-1 mouse at 3 mg/kg, iv measured upto 240 mins by LC/MS/MS analysis. The format is ADME, organism-based. To be noted: in vivo, 4 h. The gist of the method:
as §2

Data set [6] can be described thus: Oral bioavailability in male CD-1 mouse at 10 mg/kg measured upto 480 mins by LC-MS/MS analysis. It is filed as ADME, organism-based. To be noted: in vivo, 8 h. In a few lines:
as §1

Data set [7] in a line: Drug concentration in male CD-1 mouse plasma at 10 mg/kg, po measured after 4 hrs by LC-MS/MS analysis. It is filed as ADME, organism-based. In a few lines:
as §1

Data set [8] can be described thus: Cmax in male CD-1 mouse at 3 mg/kg, iv measured upto 240 mins by LC/MS/MS analysis. The format is ADME, organism-based. As to conditions: in vivo, 4 h.
Data set [9] can be described thus: Cmax in male CD-1 mouse at 10 mg/kg, po measured upto 480 mins by LC-MS/MS analysis. The format is ADME, organism-based. To be noted: in vivo, 8 h. The gist of the method:
as §1

Data set [10] in a line: Metabolic stability in mouse liver microsomes assessed as half life at […] preincubated for 15 mins followed by NADPH cofactor addition and measured after 1 hr by LC-MS/MS analysis. The format is ADME, Microsome. To be noted: dose 4.6 µM, time 75 min.
The nature of data set [11]: Drug concentration in male CD-1 mouse plasma at 10 mg/kg, po measured after 8 hrs by LC-MS/MS analysis. It is filed as ADME, organism-based. In a few lines: as §1

18 compounds from ChEMBL document CHEMBL5500397, “Discovery of CDC42 Inhibitors with a Favorable Pharmacokinetic Profile and Anticancer In Vivo Efficacy” (J Med Chem, 2024) can be followed below.

Structures are written as SMILES.

Regarding `FC(F)(F)Oc1cccc(Nc2nc(-c3ccccc3)cc(C3CCNCC3)n2)c1`, the t1/2 in data set [1] was over 2 h.
As to `FC(F)(F)c1cc(Nc2nc(-c3ccccc3)cc(C3CCNCC3)n2)ccn1`, the results for the t1/2 in data set [2], in data set [4] and in data set [1] were 1.52 h, 1.92 h and over 2 h, respectively. Further, the values for the concentration at 4 h in data set [3] and in data set [7] were 84 ng/mL and 40 ng/mL, respectively. Further, in data set [5], the Tmax was 5 min. This compound also gave a F in [6] of 8%. The Cmax worked out at 643 ng/mL in data set [8] and 99 ng/mL in data set [9].
As to `CN(C)c1cccc(Nc2cc(-c3ccccc3)nc(C3=CCNCC3)n2)c1`, in data set [1], the t1/2 is over 2 h.
Regarding `COc1ccc(Nc2nc(-c3ccccc3)cc(C3CCNCC3)n2)cn1`, the t1/2 in data set [1] was over 2 h.
As to `COC(=O)c1cc(Nc2nc(-c3ccccc3)cc(C3CCNCC3)n2)ccc1OC`, in data set [1], the t1/2 was found to be 1.48 h.
Take `CN(C)c1cccc(Nc2nc(-c3ccccc3)cc(C3CCNCC3)n2)c1`: the t1/2 in [1] stood at 1 h.
For the compound `FC(F)(F)c1cccc(Nc2nc(-c3ccccc3)cc(C3CCNCC3)n2)c1`, in [1], the t1/2 is over 2 h.
For the compound `FC(F)(F)c1cccc(Nc2nc(-c3coc4ccccc34)nc(C3CCNCC3)n2)c1`, in data set [10], the half-life at […] is over 1 h. In [1], the half-life at 2 µM was over 2 h.
Take `c1ccc(-c2cc(Nc3ccc4cc[nH]c4c3)nc(C3CCNCC3)n2)cc1`: the t1/2 in data set [1] was over 2 h.
Consider `FC(F)(F)c1cccc(Nc2nc(-c3cccc4cnccc34)nc(C3CCNCC3)n2)c1`, for which the half-life at […] in [10] is over 1 h. Further, the half-life at 2 µM in data set [1] is over 2 h.
Regarding `FC(F)Oc1cc(Nc2nc(-c3ccccc3)cc(C3CCNCC3)n2)ccn1`, the t1/2 in data set [1] is over 2 h.
For `COc1cc(Nc2nc(-c3ccccc3)cc(C3CCNCC3)n2)ccn1`, the t1/2 in data set [1] was over 2 h.
Consider `FC(F)(F)c1cccc(Nc2nc(-c3ccc[nH]3)nc(C3CCNCC3)n2)c1`, for which the t1/2 in data set [1] was over 2 h.
`FC(F)(F)c1cccc(Nc2nc(-c3ccc4[nH]ncc4c3)nc(C3CCNCC3)n2)c1`: the half-life at […] in [10] is over 1 h. In addition, the half-life at 2 µM in [1] is over 2 h.
As to `Cn1ccc2ccc(Nc3cc(-c4ccccc4)nc(C4CCNCC4)n3)cc21`, the t1/2 in data set [1] is over 2 h.
Consider `FC(F)(F)c1cccc(Nc2nc(C3=CCNCC3)nc(-c3ccsc3)n2)c1`, for which the t1/2 in data set [1] is over 2 h.
On to `COc1ccc(Nc2nc(-c3ccccc3)cc(C3CCNCC3)n2)cc1OC`, for which the t1/2 was determined as 2.8 h in data set [2] and 4.28 h in [4]. The concentration at 4 h in data set [3] came to 74 ng/mL. Further, the Tmax in data set [5] came to 5 min. For the same compound, the F in data set [6] stood at 22%. Besides, the half-life at 2 µM in data set [1] was over 2 h. The maximum concentration (Cmax) in data set [8] was found to be 320 ng/mL; in data set [9], 140 ng/mL. In addition, the concentration at 8 h in [11] was determined as 7 ng/mL.
`Cn1ccc2cc(-c3nc(Nc4cccc(C(F)(F)F)c4)nc(C4CCNCC4)n3)ccc21`: the half-life at […] in data set [10] is over 1 h. In addition, in data set [1], the half-life at 2 µM was over 2 h.
